Assay outcomes: PubChem, several laboratories
Sampled rows, rich in hits. Any-hit rate of the full collection: about 3.8%.
CSC inhib = cancer stem cell viability inhibitors, primary screen, luminescence; AID 2717, 2010; inhibition, % at 7.5 µM; cancer stem cell-like cells viability; hit rate 1.1% among 300,000; in the data active = inhibition above about 75%; tested in HMLE shEcad cells
MC4R barr agon = MC4R agonists recruiting beta-arrestin, primary screen, cell-based, luminescence, agonist arm of biased-ligand search; hit rate 0.98% among 360,000; activation, % at 8.9 µM; U2OS MC4R beta-arrestin complementation; percent of melanotan II response, DMSO zero; AID 540308, 2011;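 active = activation above a per-plate cutoff, the mean activation of sample wells on that plate plus 3 SD, cut at about 8% in these data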
TMEM16A act = TMEM16A chloride channel activators or potentiators, primary screen, cell-based, HTS; Anoctamin-1 (Mus musculus), Q8BHY3; HEK293 TMEM16A/YFP-H148Q/I152L, iodide quench fluorescence; active compounds read low; B-score at 10 µM; hit rate 0.3% among 340,000;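 active = fluorescence-ratio B-score plate-corrected deviation score at least 3 library SD below zero, with starting fluorescence score within 5 deviations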;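 also: channel opened by trigger with iodide after compound preincubation; score built on the fluorescence ratio of max minus min over baseline; more negative score means more quench and so TMEM16A activation or potentiation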
Target sequence (Q8BHY3 whole entry, looked up): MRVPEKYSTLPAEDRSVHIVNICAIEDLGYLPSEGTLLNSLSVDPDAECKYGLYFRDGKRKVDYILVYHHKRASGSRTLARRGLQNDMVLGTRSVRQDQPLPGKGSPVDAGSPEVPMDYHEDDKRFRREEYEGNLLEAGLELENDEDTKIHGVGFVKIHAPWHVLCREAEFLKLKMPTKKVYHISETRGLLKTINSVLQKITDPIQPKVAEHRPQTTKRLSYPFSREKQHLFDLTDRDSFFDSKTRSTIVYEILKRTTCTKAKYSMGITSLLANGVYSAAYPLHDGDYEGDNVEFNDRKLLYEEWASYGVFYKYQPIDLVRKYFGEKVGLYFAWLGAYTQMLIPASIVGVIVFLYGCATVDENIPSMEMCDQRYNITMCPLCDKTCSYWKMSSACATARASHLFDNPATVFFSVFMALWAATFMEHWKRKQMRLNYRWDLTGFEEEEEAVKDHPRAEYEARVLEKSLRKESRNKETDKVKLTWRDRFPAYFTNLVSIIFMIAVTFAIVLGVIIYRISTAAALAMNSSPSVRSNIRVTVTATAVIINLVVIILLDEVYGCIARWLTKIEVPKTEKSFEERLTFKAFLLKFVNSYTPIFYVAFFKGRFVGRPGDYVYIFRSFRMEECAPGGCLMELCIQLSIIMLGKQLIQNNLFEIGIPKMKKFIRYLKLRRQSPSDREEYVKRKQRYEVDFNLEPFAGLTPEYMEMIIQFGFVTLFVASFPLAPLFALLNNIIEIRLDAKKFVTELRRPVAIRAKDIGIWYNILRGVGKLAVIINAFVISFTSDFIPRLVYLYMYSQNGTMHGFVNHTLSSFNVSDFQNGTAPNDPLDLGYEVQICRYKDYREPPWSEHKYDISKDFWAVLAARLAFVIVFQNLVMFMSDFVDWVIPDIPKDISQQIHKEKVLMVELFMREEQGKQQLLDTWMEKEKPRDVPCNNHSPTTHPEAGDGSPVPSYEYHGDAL
TMEM16A inh = TMEM16A chloride channel inhibitors, primary screen, cell-based, HTS. HEK293 TMEM16A/YFP iodide influx fluorescence, ionomycin. normalized B-score (activity score, 25-100; higher = stronger inhibition) at 10 µM. hit rate 1.2% among 310,000. AID 588511, 2011;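 active = ratio plate-corrected score three or more library SD toward inhibition, starting fluorescence score within five deviations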;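 also: score derived from kinetic fluorescence span divided by baseline fluorescence per well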
MC4R antagonist = MC4R antagonists of cAMP signaling, primary screen, cell-based, TR-FRET, antagonist arm of biased-ligand search. Melanocortin receptor 4 (Homo sapiens), P32245. MC4R-expressing cells, MTII-stimulated cAMP, LANCE TR-FRET. inhibition, % at 6.5 µM. hit rate 0.48% among 360,000;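 active = inhibition above its plate's cutoff, the mean of tested wells on that plate plus 3 SD, cut at about 29% in these data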;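 also: 0% = Melanotan II alone and 100% = Melanotan II plus saturating MCL0020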
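System: U2OS cells stably expressing human melanocortin 4 receptor (MC4R). Reagent: Melanotan II challenge after compound preincubation. Doses: 6.5 µM. Times: 30-min compound, 1-h challenge, 1-h detection, room temperature. Measured by: TR-FRET with Eu-cAMP and labeled anti-cAMP, 671 nm. Replicates: singlicate.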
Beta apoptosis = inhibitors of cytokine-induced beta cell apoptosis, primary screen, luminescence. INS-1E cytokine-induced death, ATP luminescence, 48 h; percent of positive-control rescue, neutral wells zero. protection from apoptosis, % (no concentration beside the values). hit rate 0.8% among 300,000. AID 435005, 2010;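 active = Every replicate reaches about 75%, or at least half do and their mean reaches it too, limit read from the data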;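 also: 0% = cytokine-treated negative control wells and 100% = positive control rescue; higher means more ATP so stronger rescue from cytokine killing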
Starred values were filed as active, the others as inactive; i = inactive; · = no result shown.

SMILES	CSC inhib	MC4R barr agon	TMEM16A act	TMEM16A inh	MC4R antagonist	Beta apoptosis
Cc1cccc(OCc2n(CC(=O)OC3CC(C)CCC3C(C)C)c3ccccc3[n+]2C)c1 (stereo unspecified)	103*	23*	-6.2*	100*	-3	106*
COc1cc(/C=C2/SC(=S)N(Cc3ccccc3)C2=O)ccc1O	100*	-3	i	i	-13	-1
Cn1nc(C(C)(C)C)cc1C(=O)NCc1ccc2c(c1)OCO2	-10	2	i	i	0	117*
Cc1ccc(S(=O)(=O)Nc2ccc(C(OC(=O)c3ccccc3[N+](=O)[O-])(C(F)(F)F)C(F)(F)F)cc2)cc1	107*	-1	i	i	7	110*
CCN1CCN(C2=C(NS(=O)(=O)c3ccc(NC(C)=O)cc3)C(=O)c3ccccc3C2=O)CC1	12	-4	i	i	-14	54
N#Cc1c(Nc2ccccc2)sc(C(=O)c2ccc(F)cc2)c1N	42	4	i	i	20	91*
CCOc1ccc(NS(=O)(=O)c2cc3c(cc2C)N(C)CCO3)cc1	5	3	-9*	i	11	4
O=[N+]([O-])c1cccc2ccc(/C=C/c3ccc(C(F)(F)F)cc3)nc12	78*	-2	i	i	-7	8
O=C(Nc1ccccc1)OCC1COC(c2ccccc2)(c2ccccc2)O1 (stereo unspecified)	·	1	i	·	-1	·
CC(C)N1CC(C(=O)Nc2cccc([N+](=O)[O-])c2)CC1=O (stereo unspecified)	-11	-2	i	i	-5	-1
O=C(COC(=O)c1ccc2c(c1)OCO2)Nc1ncc(Cl)cc1Cl	-9	-2	i	i	9	-3
Cc1sc2ncnc(NCC3COc4ccccc4O3)c2c1C (stereo unspecified)	3	0	i	i	1	130*
Cc1ccc(-c2nc(NC(=O)c3nn(C)cc3[N+](=O)[O-])sc2C)cc1C	·	3	i	i	-6	107*
Cc1ccc(C(=O)N=c2sccn2C)cc1C	5	-2	i	i	-3	6
CCOc1ccc(OCCSc2ccc(S(=O)(=O)N3CCN(C)CC3)cn2)cc1	29	0	i	·	-1	2
CCn1c(=O)n(C)c2c(=O)n(C)c(=O)n(C)c21	·	-1	i	·	1	·
CCN(CC(=O)Nc1ccc(NC(C)=O)cc1)C(=O)c1cc2c(s1)CCCCC2	3	2	i	·	-4	8
Cc1ccc2c(c1)c1c(n2CC(O)CNC2CCCCC2)CCCC1 (stereo unspecified)	77*	9.0*	i	i	-2	21
CCCCn1c(N)c(N(CC(C)C)C(=O)CN2C(=O)NC3(CCC(C(C)(C)CC)CC3)C2=O)c(=O)[nH]c1=O (stereo unspecified)	·	2	i	·	15	·
CCCC(=O)NC(c1ccc2c(c1)OCO2)c1cc(Cl)c2cccnc2c1O (stereo unspecified)	113*	-1	i	i	18	85*
Cc1ccc(S(=O)(=O)N2CCN(S(=O)(=O)c3ccccc3Br)C2=O)cc1	·	0	i	·	16	·
Cc1cc[n+](C(C)C(=O)c2ccc(-c3ccccc3)cc2)cc1 (stereo unspecified)	4	-3	i	i	6	99*
CCCCNC(=O)COC(=O)c1c2c(nc3ccccc13)/C(=C\c1cccs1)CC2	·	3	i	·	26	·
CCN(CC)c1ccc(/C=N/NC(=O)CNC(=O)C2COc3ccccc3O2)c(O)c1 (stereo unspecified)	4	-2	i	i	-8	99*
Cc1ccc(/C=N/Nc2nncc(-c3ccccc3)n2)o1	·	1	i	i	-23	-2
SMILES	CSC inhib	MC4R barr agon	TMEM16A act	TMEM16A inh	MC4R antagonist	Beta apoptosis
COc1cc(/C=C2/SC(=S)N(c3c(C)n(C)n(-c4ccccc4)c3=O)C2=O)ccc1O	9	-4	-8.1*	i	7	-1
O=c1c2ccccc2nc(SCc2ccccc2)n1Cc1ccco1	22	-1	i	i	0	-1
Cc1ccc(Sc2ccc(NC(=O)CCN3C(=O)NC4(CCCC4)C3=O)cc2)c(C)c1	·	-3	-24*	·	3	3
CN(C)C1CCN(Cc2cc(COCc3ccccc3)c3cccnc3c2O)C1 (stereo unspecified)	·	0	i	·	0	77*
O=C(Nc1nc(-c2ccccn2)cs1)c1ccc(Cl)s1	80*	0	i	i	-4	92*
N/C(=N\OS(=O)(=O)c1ccc2ccccc2c1)c1ccncc1	5	0	i	i	0	-4
O=C(COC(=O)C1CC(=O)N(Cc2ccccc2)C1)Nc1cccc([N+](=O)[O-])c1 (stereo unspecified)	16	-3	i	·	13	-1
Cc1ccc(SCCC(=O)Nc2ccccc2C(=O)NC2CCCCC2)cc1	-9	9.4*	i	i	-1	-4
COc1ccc(CSCCNC(=S)Nc2ccccc2)cc1Cl	15	0	i	i	0	4
COCOCCn1cc(CN2CCS(=O)(=O)N(Cc3ccc(-c4ccc(F)nc4)cc3)C(C)C2=O)nn1 (stereo unspecified)	·	0	·	·	4	·
COc1ccc(C(=O)Nc2ccc(NC(=O)c3ccccn3)cn2)cc1	·	0	i	·	26	·
On1onc2c3cc(-c4ccccc4)nc3ccc21	0	0	i	i	14	101*
COc1cc(C(=O)/C=C/c2cccnc2)c([N+](=O)[O-])cc1OC	11	-1	i	i	11	-6
CCOc1ccccc1NC(=O)CCS(=O)(=O)c1ccc2c(c1)CCN2C(C)=O	-12	-3	i	i	1	-4
Cc1ccc(NS(=O)(=O)c2ccc(Cl)c(NC(=S)NC(=O)C3CCCCC3)c2)cc1Cl	106*	-2	i	i	11	102*
COc1ccc(N/C=C(\C=C\C#N)S(=O)(=O)c2ccccc2)cc1	3	3	i	i	5	-12
Cc1sc2ncnc(NCC3CCCO3)c2c1C (stereo unspecified)	-3	-3	i	i	-4	5
c1ccc(CN2CCN(c3ncccn3)CC2)cc1	-9	-1	i	i	-3	2
Cn1cc([N+](=O)[O-])c(C(=O)Nc2ccc(C(=O)N3CCCCC3)cc2)n1	·	-1	i	i	9	-5
COc1ccccc1C(=O)NC1CCSc2ccccc21 (stereo unspecified)	-7	-1	i	i	6	-7
N#CC1=C(N)N2C(=C(C#N)C1c1ccccc1)Sc1ccccc12 (stereo unspecified)	-5	·	·	i	·	-3
c1ccc2c(-c3cncc4ccccc34)cncc2c1	8	4	i	i	-2	-10
Cc1cnc(NC(=O)c2nn(C)cc2[N+](=O)[O-])s1	·	-1	i	·	10	·
O=C(COC(=O)CSc1ccc(Cl)cc1)Nc1ccc2[nH]c(=O)[nH]c2c1	6	0	i	·	2	0
C=CCNc1nc(NCCOc2ccccc2Cl)c2sc(-c3ccccc3)cc2n1	·	-1	·	·	9	·
